Laboratory results: ChEMBL document CHEMBL3414467, “Exploring the 7-oxo-thiazolo[5,4-d]pyrimidine core for the design of new human adenosine A3 receptor antagonists. Synthesis, molecular modeling studies and pharmacological evaluation” (Eur J Med Chem, 2015)
pIC50, pKi: −log10 of the molar value.

How the values were obtained:
Adenosine receptor A3 [1] = molecular target: T1, Adenosine receptor A3 (Homo sapiens, UniProt P0DMS8); assay: Displacement of [125I]AB-MECA from human adenosine A3 receptor expressed in CHO cell membranes incubated for 120 mins by scintillation counting method
T1 sequence (P0DMS8 whole entry): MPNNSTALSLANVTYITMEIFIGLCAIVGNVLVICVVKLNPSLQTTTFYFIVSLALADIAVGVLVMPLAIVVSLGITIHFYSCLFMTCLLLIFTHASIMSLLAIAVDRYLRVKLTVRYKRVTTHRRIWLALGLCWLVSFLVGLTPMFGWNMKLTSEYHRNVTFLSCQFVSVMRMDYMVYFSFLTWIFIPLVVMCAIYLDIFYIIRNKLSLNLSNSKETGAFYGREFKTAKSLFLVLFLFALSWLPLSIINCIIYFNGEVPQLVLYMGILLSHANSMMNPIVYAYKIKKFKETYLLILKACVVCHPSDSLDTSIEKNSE
In short: (§1)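 Membranes from hA3-CHO cells (50 μg protein/assay), pretreated with 2 IU/mL adenosine deaminase. Incubated with 0.5 nM [125I]AB-MECA in 50 mM Tris HCl, 10 mM MgCl2, 1 mM EDTA, pH 7.4, with six to eight compound concentrations; percent inhibition taken at 1 μM. Ki from IC50 by Cheng–Prusoff, means of four assays in duplicate.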

[2] = molecular target: T2, Adenosine receptor A2b (Homo sapiens) (UniProt P29275); assay: Antagonist activity against human adenosine A2B receptor expressed in CHO cells assessed as inhibition of NECA-induced cAMP production at 1 uM by scintillation counting method; type: functional, cell-based
T2 sequence (whole entry): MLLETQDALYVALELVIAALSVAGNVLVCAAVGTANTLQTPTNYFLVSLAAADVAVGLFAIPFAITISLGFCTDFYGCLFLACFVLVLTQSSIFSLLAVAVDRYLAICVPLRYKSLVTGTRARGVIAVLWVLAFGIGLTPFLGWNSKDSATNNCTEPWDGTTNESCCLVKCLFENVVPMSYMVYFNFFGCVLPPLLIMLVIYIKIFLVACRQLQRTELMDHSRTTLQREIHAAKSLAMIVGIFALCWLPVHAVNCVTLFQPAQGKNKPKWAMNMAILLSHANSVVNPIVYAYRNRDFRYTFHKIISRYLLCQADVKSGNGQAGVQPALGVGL
In short: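 hA2B-transfected CHO cells (1 × 10⁶ cells/assay) in buffered saline-glucose medium with 2 IU/mL adenosine deaminase and Ro 20-1724, preincubated 10 min at 37 °C, stimulated with 200 nM NECA; test compounds at 1 μM, reported as percent inhibition. Stopped with cold 6% TCA, ether-extracted; cAMP measured by competition binding with [3H]cAMP and beef adrenal binding protein.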

[3] = molecular target: T3, Adenosine receptor A1 (Homo sapiens) (UniProt P30542); assay: Displacement of [3H]DPCPX from human adenosine A1 receptor expressed in CHO cell membranes at 1 uM incubated for 120 mins by scintillation counting method
T3 sequence (whole entry): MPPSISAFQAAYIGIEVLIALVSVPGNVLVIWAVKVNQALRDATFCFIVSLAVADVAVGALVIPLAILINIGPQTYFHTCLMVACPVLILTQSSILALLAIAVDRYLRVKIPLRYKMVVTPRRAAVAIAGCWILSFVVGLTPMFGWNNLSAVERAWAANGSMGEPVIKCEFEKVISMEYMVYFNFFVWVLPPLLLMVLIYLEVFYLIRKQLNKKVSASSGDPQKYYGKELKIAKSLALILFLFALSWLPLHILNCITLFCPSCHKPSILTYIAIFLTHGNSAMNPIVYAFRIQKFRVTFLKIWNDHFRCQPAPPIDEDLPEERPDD
In short: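 Membranes from hA1-CHO cells (50 μg protein/assay), pretreated with adenosine deaminase 2 IU/mL, 30 min at 37 °C. Incubated with 1 nM [3H]DPCPX in 50 mM Tris HCl pH 7.4 for 120 min at 25 °C. Nonspecific binding defined with 1 μM DPCPX. Test compounds at 1 μM, reported as percent inhibition. Separation by GF/B filtration; read by scintillation counting.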

[4] = molecular target: Adenosine receptor A2a (Homo sapiens) (UniProt P29274); assay: Displacement of [3H]ZM241385 from human adenosine A2A receptor expressed in CHO cell membranes at 1 uM incubated for 60 mins by scintillation counting method
In short: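 Membranes from hA2A-CHO cells (50 μg protein/assay), deaminase-treated. Incubated with 1 nM [3H]ZM241385 in 50 mM Tris HCl, 10 mM MgCl2, pH 7.4 for 60 min at 4 °C. Nonspecific binding defined with 1 μM ZM241385. Test compounds at 1 μM, reported as percent inhibition. Filter separation; scintillation counting.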

[5] = molecular target: T4, Adenosine receptor A3 (Homo sapiens) (UniProt P0DMS8); assay: Displacement of [125I]AB-MECA from human adenosine A3 receptor expressed in CHO cell membranes at 1 uM incubated for 120 mins by scintillation counting method; in short: as §1
T4 sequence (whole entry): T1 sequence (P0DMS8 whole entry)

Adenosine receptor A3 [6] = molecular target: T1, Adenosine receptor A3; assay: Antagonist activity against human adenosine A3 receptor expressed in CHO cells assessed as blockade of Cl-IB-MECA-induced inhibition of forskolin-induced cAMP production by scintillation counting method; type: functional, cell-based
In short: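 hA3-transfected CHO cells (1 × 10⁶ cells/assay) in buffered medium pH 7.4 with 2 IU/mL adenosine deaminase and Ro 20-1724, preincubated 10 min at 37 °C; antagonists tested against 100 nM Cl-IB-MECA. Stopped with cold TCA; cAMP measured by [3H]cAMP competition binding with adrenal binding protein. IC50 from sigmoid nonlinear regression, mean of four experiments.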

Chain of Adenosine receptor A2a (Homo sapiens) (P29274 whole entry): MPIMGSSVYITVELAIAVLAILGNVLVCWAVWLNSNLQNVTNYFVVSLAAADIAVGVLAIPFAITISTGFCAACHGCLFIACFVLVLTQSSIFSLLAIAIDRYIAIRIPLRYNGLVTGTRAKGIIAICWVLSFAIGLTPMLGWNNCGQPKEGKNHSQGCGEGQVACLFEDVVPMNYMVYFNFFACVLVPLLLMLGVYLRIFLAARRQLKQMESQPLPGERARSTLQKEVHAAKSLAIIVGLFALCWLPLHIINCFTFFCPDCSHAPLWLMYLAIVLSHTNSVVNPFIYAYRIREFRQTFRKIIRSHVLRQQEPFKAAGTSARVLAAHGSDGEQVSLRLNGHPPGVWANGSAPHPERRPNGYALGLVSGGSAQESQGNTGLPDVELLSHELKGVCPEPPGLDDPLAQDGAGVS

pKi (Adenosine receptor A3 [1]) | inhibition [2] [%] | inhibition [3] [%] | inhibition [4] [%] | inhibition [5] [%] | pIC50 (Adenosine receptor A3 [6]) | SMILES
6.42 | 1 | 1 | 31 | – | – | Cc1cccc(-c2nc3c(=O)[nH]c(C)nc3s2)c1
– | 1 | 30 | 16 | 25 | – | Cc1nc2sc(Nc3ccc(Cl)c(Cl)c3)nc2c(=O)[nH]1
– | 1 | 11 | 1 | 6 | – | CCOc1nc(C)nc2sc(-c3ccccc3)nc12
6.97 | 17 | 1 | 15 | – | – | Cc1nc2sc(-c3ccc(F)cc3)nc2c(=O)[nH]1
– | 1 | 1 | 1 | 15 | – | Cc1nc2sc(-c3ccncc3)nc2c(=O)[nH]1
– | 1 | 44 | 21 | 48 | – | Cc1nc2sc(Nc3cccc(Cl)c3)nc2c(=O)[nH]1
6.96 | 1 | 1 | 1 | – | – | Cc1nc2sc(-c3cccc(F)c3)nc2c(=O)[nH]1
6.64 | 3 | 1 | 9 | – | – | Cc1nc2sc(-n3cccc3)nc2c(=O)[nH]1
6.35 | 1 | 12 | 8 | – | – | Cc1cccc(Nc2nc3c(=O)[nH]c(C)nc3s2)c1
– | 4 | 1 | 12 | 28 | – | COc1cccc(-c2nc3c(=O)[nH]c(C)nc3s2)c1
– | 2 | 37 | 1 | 20 | – | Cc1nc2sc(-c3ccco3)nc2c(=O)[nH]1
– | 1 | 1 | 37 | 32 | – | Cc1nc2sc(-c3ccc(C(F)(F)F)cc3)nc2c(=O)[nH]1
– | 1 | 1 | 1 | 36 | – | COc1ccc(Nc2nc3c(=O)[nH]c(C)nc3s2)cc1
– | 17 | 1 | 15 | 15 | – | Cc1nc2sc(-c3cccc(C(F)(F)F)c3)nc2c(=O)[nH]1
7.74 | 1 | 1 | 1 | – | 7.38 | Cc1nc2sc(-c3ccc(Cl)cc3)nc2c(=O)[nH]1
6.37 | 1 | 11 | 1 | – | – | Cc1nc2sc(Cc3ccccc3)nc2c(=O)[nH]1
– | 1 | 1 | 1 | 8 | – | Cc1nc2sc(-n3ccnc3)nc2c(=O)[nH]1

pKi (Adenosine receptor A3 [1]) | inhibition [2] [%] | inhibition [3] [%] | inhibition [4] [%] | inhibition [5] [%] | pIC50 (Adenosine receptor A3 [6]) | SMILES
– | 1 | 33 | 18 | 49 | – | Cc1nc2sc(Nc3ccc(Cl)cc3)nc2c(=O)[nH]1
7.42 | 3 | 10 | 1 | – | – | COc1ccc(-c2nc3c(=O)[nH]c(C)nc3s2)cc1
– | 1 | 1 | 1 | 1 | – | Cc1nc2sc(-c3ccc(C(=O)O)cc3)nc2c(=O)[nH]1
6.08 | 1 | 24 | 10 | – | – | Cc1nc2sc(-c3cccc(Cl)c3)nc2c(=O)[nH]1
– | 1 | 1 | 1 | 15 | – | Cc1nc2sc(-c3ccc(O)cc3)nc2c(=O)[nH]1
6.61 | 1 | 4 | 1 | – | – | Cc1nc2sc(-c3cccs3)nc2c(=O)[nH]1
– | 1 | 1 | 1 | 5 | – | CCOc1nc(C)nc2sc(-c3ccc(C)cc3)nc12
6.96 | 1 | 3 | 25 | – | – | CCOc1nc(C)nc2sc(Nc3cccc(OC)c3)nc12
– | 1 | 20 | 18 | 47 | – | Cc1ccc(Nc2nc3c(=O)[nH]c(C)nc3s2)cc1
7.07 | 1 | 11 | 1 | – | 6.66 | Cc1nc2sc(-c3ccccc3)nc2c(=O)[nH]1
– | 1 | 24 | 14 | 45 | – | Cc1nc2sc(Nc3ccccc3)nc2c(=O)[nH]1
– | 1 | 6 | 9 | 10 | – | CCOc1nc(C)nc2sc(-c3ccc(Cl)cc3)nc12
6.95 | 1 | 8 | 1 | – | – | COc1cccc(Nc2nc3c(=O)[nH]c(C)nc3s2)c1
7.48 | 3 | 17 | 2 | – | – | Cc1ccc(-c2nc3c(=O)[nH]c(C)nc3s2)cc1
– | 1 | 2 | 3 | 45 | – | CCOc1nc(C)nc2sc(Nc3ccccc3)nc12
– | 1 | 1 | 1 | 33 | – | Cc1nc2sc(-c3cccnc3)nc2c(=O)[nH]1
